Only some compounds are listed: those with a hit (about 29% of all), similar ones and a draw of the others.
CYP2C19 inhib – inhibitors of human CYP2C19; CYP2C19 Supersomes, luciferin-H EGE luminescence, 30 min; inhibition, % at 5 µM; actives 21% (n = 96,000); AID 778;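 active means CYP2C19 inhibition above a set limit at 5 µM in the primary screen, cut at about 50% in these data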;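 further: plate controls were negative control wells for no effect and 2.5 mM tranylcypromine positive control for full effect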
Ecoli WT expand – blocks growth of wild type E. coli BW25113. OD600 absorbance. growth inhibition, % at 100 µM. actives 0.15% (n = 98,000). AID 710;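 active means growth inhibition above about 50% at one test dose, limit read from the data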;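 further: growth measured after 20 h incubation at 37 °C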
CYP2C19 activ – increases human CYP2C19 enzyme activity; 96,000 tested, under 10 active; recombinant CYP2C19, luciferin-H EGE luminescence; hits give high values; 0 = fully inhibited enzyme, 1 = untreated enzyme; AID 1025; P33261; activation factor at 5 µM;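 active means activation factor of at least 2 at 5 µM in the primary screen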;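 further: 0 = wells with 2.5 mM tranylcypromine and 1 = vehicle-only wells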
CYP2C9 inhib – human CYP2C9 inhibition; actives 20% (n = 96,000); CYP2C9 Supersomes, luciferin-H conversion, luminescence; inhibition, % at 5 µM; P11712;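 active means blocking of liver enzyme CYP2C9 beyond about 50% at 5 µM, limit read from the data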
Target sequence (P11712 whole entry, looked up): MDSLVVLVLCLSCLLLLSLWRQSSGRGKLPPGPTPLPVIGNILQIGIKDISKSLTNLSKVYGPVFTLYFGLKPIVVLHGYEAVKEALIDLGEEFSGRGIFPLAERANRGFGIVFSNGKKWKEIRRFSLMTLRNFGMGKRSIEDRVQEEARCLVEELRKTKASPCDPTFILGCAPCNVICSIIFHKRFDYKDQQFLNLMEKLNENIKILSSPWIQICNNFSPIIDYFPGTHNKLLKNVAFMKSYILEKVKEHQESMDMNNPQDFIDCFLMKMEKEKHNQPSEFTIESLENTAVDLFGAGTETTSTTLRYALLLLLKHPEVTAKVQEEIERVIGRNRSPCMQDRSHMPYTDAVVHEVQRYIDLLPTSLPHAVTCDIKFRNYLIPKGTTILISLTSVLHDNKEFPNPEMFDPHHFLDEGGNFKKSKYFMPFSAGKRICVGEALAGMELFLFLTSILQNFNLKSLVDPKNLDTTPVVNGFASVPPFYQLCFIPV
tolC growth inh – growth inhibitors of E. coli BW25113 tolC mutant; OD615; growth inhibition, % at 10 µM (by protocol); actives 2.2% (n = 65,000); AID 573;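 active means growth inhibition at or above a cutoff equal to the mean over every tested compound plus 3 SD, cut at about 60% in these data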;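 further: growth measured after 20 h incubation at 37 °C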
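Signal: optical density read at 615 nm; Assay system: E. coli ΔtolC::kan strain BW25113; Times: 20 h incubation with compound, 37 °C; Dosing: 10 µM final, single dose.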
CYP2C9 act – increases human cytochrome P450 2C9 activity. activation factor at 5 µM. AID 1024. P11712. recombinant CYP2C9, luciferin-H conversion, luminescence; hits give high values; factor 1 = untreated enzyme, 0 = blocked. actives 1.4% (n = 96,000);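 active means activation factor of 2 or more for CYP2C9 at a 5 µM dose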;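 further: 0 = sulfaphenazole-blocked wells and 1 = vehicle-only wells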
Active calls of the source: *; . = not tested or not shown.

SMILES	CYP2C19 inhib	Ecoli WT expand	CYP2C19 activ	CYP2C9 inhib	tolC growth inh	CYP2C9 act
N#CC1(c2ccccc2)CCC(=NO)CC1 (stereo not drawn)	36.9	1.0	0.6	18.9	9.2	0.8
O=c1[nH][nH]c2nc(C(F)(F)F)cc(C(F)(F)F)c12	0.3	-3.0	1	6.4	0.0	0.9
CCOC(=O)NCCc1c(C)nc2c(c(C)nn2C(C)(C)C)c1C	24.2	-2.0	0.8	33.7	57.0	0.7
Cn1c(=O)c2c(nc(Br)n2CCSc2nnnn2-c2ccccc2)n(C)c1=O	40.1	-3.0	0.6	19.8	6.1	0.8
O=C(Nc1ccccc1)N1CCC(c2nc(-c3ccc(S(=O)(=O)N4CCOCC4)cc3)no2)CC1	10.4	-6.0	0.9	46.2	26.6	0.5
Cc1cccc(CC2CC(=O)N(c3ccccc3)C2=O)c1 (stereo not drawn)	88.4*	6.0	0.1	23.4	-2.8	0.8
Cc1cc2ccc(C)c(C)c2nc1SCC#N	3.5	-12.0	1	10.4	-3.5	0.9
CCC(C)NC(=O)CC1Oc2ccc(Cl)cc2NC1=O (stereo not drawn)	4.6	0.0	1	-21.1	-8.5	1.2
COc1ccc(CC(=O)Nc2cc(C)ccn2)cc1	84.6*	11.0	0.2	34.8	9.8	0.7
COC(=O)c1sccc1NC(=O)CSc1cc(Cl)ccc1Cl	29.8	-9.0	0.7	43.8	.	0.6
COc1ccc(/C=N/NC(=O)CSc2nnc(CCCc3ccc(OC)c(C)c3)o2)cc1	77.7*	-10.0	0.2	83.9*	.	0.2
CS(=O)(=O)N(CC(=O)NC1CCCC1)c1ccc2c(c1)OCCO2	20.6	-2.0	0.8	9.4	-23.5	0.9
O=[N+]([O-])c1ccc2c(c1Nc1ccccc1)=NC1(CCCCC1)N=2	9.7	1.0	0.9	53.3*	.	0.5
COC(=O)c1ccccc1NC(=O)c1cc(OC)cc(OC)c1	16.7	-13.0	0.8	-19.4	20.2	1.2
COc1ccc(NC(=O)c2c(-c3ccccc3)noc2C)c(OC)c1	46.2	5.0	0.5	31.3	3.1	0.7
O=C(Nc1ccccc1-c1nc2ccccc2[nH]1)c1ccc(S(=O)(=O)N2CCCCC2)cc1	4.3	-14.0	1	8.8	.	0.9
c1ccc(-n2ncc3c(N4CCN(c5ccccn5)CC4)nc(N4CCOCC4)nc32)cc1	17.9	.	0.8	24.6	-40.7	0.8
CCc1nnc(NS(=O)(=O)c2ccc(N3C(=O)C4CC=C(Cl)CC4C3=O)cc2)s1 (stereo not drawn)	13.3	6.0	0.9	50.2*	2.2	0.5
COc1ccc(N2CCN(C(=O)Cc3ccc(-n4c(=O)[nH]c5ccccc5c4=O)cc3)CC2)cc1	.	-8.0	.	.	-3.0	.
O=C(C1CC1)N(Cc1ccco1)c1nc(-c2ccccc2)cs1	21.7	-1.0	0.8	34.0	50.9	0.7
CC(C)Cn1c(=O)c2c(c3ccccc31)OC(C)C(=O)N2 (stereo not drawn)	.	-4.0	.	.	-10.6	.
O=C(c1ccccc1)N1CCN(C2CC3CCC2C3)CC1 (stereo not drawn)	82.3*	12.0	0.2	20.7	-2.8	0.8
CCc1c(C(C)S(=O)(=O)c2ccc(C)cc2)[nH]c(=O)n1-c1ccc(C)cc1 (stereo not drawn)	58.8*	6.0	0.4	18.8	.	0.8
CCOC(=O)c1c(NC(=O)CSc2n[nH]c(N)n2)sc(CC)c1C	49.5	3.0	0.5	75.5*	23.0	0.2
COc1ccc(Cl)cc1NC(=O)C/C(C)=N/NC(=O)CC#N	-15.6	1.0	1.2	-72.4	.	1.7
SMILES	CYP2C19 inhib	Ecoli WT expand	CYP2C19 activ	CYP2C9 inhib	tolC growth inh	CYP2C9 act
CC(C)n1c2ccccc2c2nc3ccccc3nc21	4.3	-2.0	1	14.9	100.0*	0.9
Cc1cc(NC(=O)c2ccc(C)s2)n(-c2ccccc2)n1	75.7*	0.0	0.2	26.6	.	0.7
COc1ccc(C)cc1S(=O)(=O)N(C)CC(=O)Nc1ccccc1	91.3*	2.0	0.1	89.8*	17.3	0.1
COc1ccc(NC(=O)c2cc(CC(C)C)on2)cc1OC	24.0	6.0	0.8	-31.4	-2.8	1.3
C=CCN(CC=C)C(=S)Nc1ccccc1	23.8	-1.0	0.8	3.8	.	1
CCCn1c(NC(=O)c2ccc(Cl)c(S(=O)(=O)N3CCCC3)c2)nc2ccccc21	82.6*	-20.0	0.2	83.7*	44.3	0.2
